PubChem BioAssay
The source made the active and inactive calls.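 Rule for the calls: active = current rise at least 3 SD above the untreated control mean in each of two repeat wells; inactive = the rest.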

target: Potassium voltage-gated channel subfamily KQT member 1 (Homo sapiens) (UniProt P51787); test: KCNQ1 channel current potentiators, confirmation, orthogonal assay for KCNQ1 potentiator project, IonWorks patch clamp, KCNQ1-CHO cells (AID 493184); conditions: automated patch clamp current, at 10 µM
Outline: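 assay system = KCNQ1-expressing CHO cells | medium = external bath solution at pH 7.4 | probe or stimulus = 2,000 ms depolarization, -90 to +40 mV | compound dosing = 10 µM final, single point | measured by = automated voltage clamp, amphotericin B perforated patch | measure = percent current increase versus pre-compound level | replication = duplicates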

Chain of Potassium voltage-gated channel subfamily KQT member 1 (Homo sapiens) (P51787 whole entry, looked up): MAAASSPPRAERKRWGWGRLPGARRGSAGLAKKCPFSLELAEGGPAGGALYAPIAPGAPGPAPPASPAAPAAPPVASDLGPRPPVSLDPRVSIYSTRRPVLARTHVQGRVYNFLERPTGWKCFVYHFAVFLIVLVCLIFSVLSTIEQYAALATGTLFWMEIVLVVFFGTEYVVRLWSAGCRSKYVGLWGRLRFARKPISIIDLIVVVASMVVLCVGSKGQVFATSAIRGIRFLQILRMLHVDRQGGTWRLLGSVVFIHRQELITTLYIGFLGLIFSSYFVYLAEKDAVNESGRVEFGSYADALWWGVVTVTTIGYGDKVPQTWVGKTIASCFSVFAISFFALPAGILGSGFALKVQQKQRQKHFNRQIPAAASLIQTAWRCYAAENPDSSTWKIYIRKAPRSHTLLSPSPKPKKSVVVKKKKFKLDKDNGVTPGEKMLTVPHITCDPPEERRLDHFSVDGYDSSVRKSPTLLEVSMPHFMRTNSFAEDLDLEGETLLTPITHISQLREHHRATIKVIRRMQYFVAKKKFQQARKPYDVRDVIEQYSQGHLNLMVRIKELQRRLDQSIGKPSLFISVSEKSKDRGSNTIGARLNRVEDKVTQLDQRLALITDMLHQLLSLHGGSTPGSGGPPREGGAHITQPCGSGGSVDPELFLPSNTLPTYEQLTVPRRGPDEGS

outcome, inactive:
COc1cc(CNCc2ccccn2)ccc1OCc1ccc(Cl)cc1, Cc1cc2n(n1)SC(Nc1ccc(F)c(Cl)c1)N2 (configuration not stated), CNC(=O)c1nnsc1S(=O)c1ccc(Cl)cc1 (configuration not stated), CCCC(=O)Nc1ccc(S(=O)(=O)N2CCC(c3nc4ccccc4[nH]3)CC2)cc1, CNc1nc(N)c([N+](=O)[O-])c(Nc2cccc(F)c2)n1, CCC1CCCCN1C(=S)NC(=O)c1ccc([N+](=O)[O-])cc1 (configuration not stated), O=C(Cn1c(C(F)(F)F)nc2ccccc21)N=Nc1c(O)[nH]c2ccc(Br)cc12, CCn1c(=S)[nH]c2sc3c(c2c1=O)CCCC3, Cc1ccccc1-n1cnnc1SCC(=O)N1CCN(c2ccccc2)CC1, COc1cccc(C(=O)NNC(=O)C(=O)Nc2cccc(Cl)c2C)c1, Nc1nc(-c2ccccc2)c(N=Nc2ccccc2Cl)s1, Cc1sc(-n2c(C)cc(/C=C3\SC(=S)NC3=O)c2C)c(C#N)c1C, ON/C=N/C(=S)Nc1ncc(C(F)(F)F)cc1Cl, Cc1c(/C=N\NC(=O)c2ccc(F)cc2)cnn1C, O=c1c2cccnc2n(-c2ccccc2)n1Cc1ccc(Cl)cc1, NNC(=O)c1sccc1OCc1ccc(Cl)cc1Cl, CCCSc1nnc(-c2cnn(-c3ccccc3)c2-n2cccc2)n1C, COc1ccc(-c2cc3nc(C)c(CCC(=O)NC(C)CCc4ccco4)c(C)n3n2)c(OC)c1 (configuration not stated), CC(=O)NC1=C(NC2CCS(=O)(=O)C2)C(=O)c2ccccc2C1=O (configuration not stated), CCOc1ccc(C(=O)NC(=S)N(Cc2ccccc2)Cc2ccccc2)cc1, CC1CCN(C(=S)NC(=O)c2cccs2)CC1, Oc1c(N=NC(=S)Nc2ccccc2F)c2ccccc2n1Cc1ccc(F)cc1
